Legend:
[1] = Growth inhibition of human Molt4/C8 cells after 3 days; assay type: functional, cell-based; conditions: MOLT-4, 72 h
How it was run: (§1)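 Human CEM and Molt 4/C8 T-lymphocytes were grown for three days with or without serial dilutions of the compound. IC50 is the concentration that inhibits cell growth by 50%.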

CCRF-CEM = experiment: Growth inhibition of human CEM cells after 3 days; assay type: functional, cell-based; conditions: 72 h; how it was run: as §1
[2] = biological target: T1, ATP-dependent translocase ABCB1 (Homo sapiens, UniProt P08183); experiment: Reversal of P-glycoprotein-mediated multidrug resistance in human MDR1 gene transfected mouse L5178Y cells assessed as fluorescence activity ratio at 20 uM by rhodamine 123 accumulation assay; assay type: cell-based
How it was run: (§2)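 Murine L-5178Y lymphoma cells transfected with human MDR1 gene (P-gp-overexpressing), alongside parental cells, treated or untreated with compound; rhodamine 123 accumulation measured by fluorescence; FAR = ratio of fluorescence intensity in treated versus untreated cells, values above 1 taken as MDR reversal.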

[3] = biological target: T1, ATP-dependent translocase ABCB1; experiment: Reversal of P-glycoprotein-mediated multidrug resistance in human MDR1 gene transfected mouse L5178Y cells assessed as fluorescence activity ratio at 200 uM by rhodamine 123 accumulation assay; assay type: cell-based; how it was run: as §2
[4] = Cytotoxicity against human HGF cells after 48 hrs; assay type: cell-based
[5] = Cytotoxicity against human HPC cells after 48 hrs; assay type: cell-based
[6] = Cytotoxicity against human HPLF cells after 48 hrs; assay type: cell-based
HL-60 = experiment: Cytotoxicity against human HL60 cells after 48 hrs; assay type: functional; conditions: HL-60, 48 h
HSC-2 = experiment: Cytotoxicity against human HSC2 cells after 48 hrs; assay type: functional; conditions: HSC-2, 48 h
HSC-3 = experiment: Cytotoxicity against human HSC3 cells after 48 hrs; assay type: functional; conditions: HSC-3, 48 h
HSC-4 = experiment: Cytotoxicity against human HSC4 cells after 48 hrs; assay type: functional; conditions: HSC-4, 48 h

T1 sequence (P08183 whole entry): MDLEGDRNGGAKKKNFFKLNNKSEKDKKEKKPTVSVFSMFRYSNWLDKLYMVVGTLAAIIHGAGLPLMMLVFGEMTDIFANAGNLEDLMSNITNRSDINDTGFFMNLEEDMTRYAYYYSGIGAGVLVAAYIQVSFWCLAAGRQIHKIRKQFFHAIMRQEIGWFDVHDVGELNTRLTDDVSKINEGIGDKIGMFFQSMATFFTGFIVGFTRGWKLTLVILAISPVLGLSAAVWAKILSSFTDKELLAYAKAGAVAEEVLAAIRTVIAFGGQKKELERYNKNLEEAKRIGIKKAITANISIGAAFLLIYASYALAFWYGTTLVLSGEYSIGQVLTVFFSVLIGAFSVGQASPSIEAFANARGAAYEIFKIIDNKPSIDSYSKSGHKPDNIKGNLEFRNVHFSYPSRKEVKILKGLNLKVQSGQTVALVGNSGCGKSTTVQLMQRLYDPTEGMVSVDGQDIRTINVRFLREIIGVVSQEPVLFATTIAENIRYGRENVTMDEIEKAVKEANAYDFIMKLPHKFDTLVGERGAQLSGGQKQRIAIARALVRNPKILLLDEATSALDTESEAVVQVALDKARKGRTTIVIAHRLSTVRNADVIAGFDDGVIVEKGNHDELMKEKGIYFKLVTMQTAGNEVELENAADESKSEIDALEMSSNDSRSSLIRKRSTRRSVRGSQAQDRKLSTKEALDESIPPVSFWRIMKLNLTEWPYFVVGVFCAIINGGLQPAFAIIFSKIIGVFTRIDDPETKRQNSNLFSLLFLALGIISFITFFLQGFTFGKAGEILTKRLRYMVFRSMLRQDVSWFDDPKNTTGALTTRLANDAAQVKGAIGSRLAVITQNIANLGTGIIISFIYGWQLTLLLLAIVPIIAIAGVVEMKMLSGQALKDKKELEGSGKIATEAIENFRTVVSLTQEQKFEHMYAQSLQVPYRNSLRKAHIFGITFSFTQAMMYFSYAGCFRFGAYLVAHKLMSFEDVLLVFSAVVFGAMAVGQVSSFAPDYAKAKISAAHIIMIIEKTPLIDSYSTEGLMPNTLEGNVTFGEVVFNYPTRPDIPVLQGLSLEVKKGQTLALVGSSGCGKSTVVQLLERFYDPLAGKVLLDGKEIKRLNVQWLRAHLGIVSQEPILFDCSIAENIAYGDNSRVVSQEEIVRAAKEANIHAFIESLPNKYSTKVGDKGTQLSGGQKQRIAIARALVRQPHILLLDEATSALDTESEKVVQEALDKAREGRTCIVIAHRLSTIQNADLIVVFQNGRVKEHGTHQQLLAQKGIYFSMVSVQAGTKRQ

| SMILES | IC50 [1] [µM] | IC50 (CCRF-CEM) [µM] | Ratio [2] | Ratio [3] | CC50 at 48 h [4] [µM] | CC50 at 48 h [5] [µM] | CC50 at 48 h [6] [µM] | CC50 (HL-60) [µM] | CC50 (HSC-2) [µM] | CC50 (HSC-3) [µM] | CC50 (HSC-4) [µM] |
| --- | --- | --- | --- | --- | --- | --- | --- | --- | --- | --- | --- |
| Cc1c(C(=O)/C=C/c2ccc3c(c2)OCO3)[n+]([O-])c2ccccc2[n+]1[O-] | 24.2 | 28.1 | 1.58 | 3.67 | 75 | 79 | 72 | 13 | 23 | 25 | 28 |
| COc1cc(/C=C/C(=O)c2c(C)[n+]([O-])c3ccccc3[n+]2[O-])cc(OC)c1OC | 5.51 | 5.22 | 8.15 | 41.9 | 35 | 31 | 33 | 1.9 | 7.8 | 6.6 | 6.5 |
| CC(=O)c1c(C)[n+]([O-])c2ccccc2[n+]1[O-] [MEQUINDOX] | 44.6 | 87.4 | 1.06 | 1.04 | > 400 | 352 | > 400 | 26 | 196 | 146 | 134 |
| Cc1c(C(=O)/C=C/c2ccccc2)[n+]([O-])c2ccccc2[n+]1[O-] | 6.76 | 5.92 | 10.9 | 36.8 | 32 | 36 | 35 | 4.1 | 8.4 | 9.7 | 9.6 |
| Cc1c(C(=O)/C=C/c2ccc(Cl)cc2)[n+]([O-])c2ccccc2[n+]1[O-] | 7.75 | 16 | 2.63 | 5.97 | 27 | 21 | 12 | 11 | 13 | 38 | 19 |
| Cc1c(C(=O)/C=C/c2ccc(Br)cc2)[n+]([O-])c2ccccc2[n+]1[O-] | 17.1 | 11.6 | 2.03 | 2.81 | 53 | 43 | 26 | 23 | 19 | 56 | 36 |
